ChEMBL document CHEMBL1806446, “Synthesis and evaluation of hermitamides A and B as human voltage-gated sodium channel blockers” (Bioorg Med Chem, 2011)

How the values were obtained:
[1] = target: Sodium channel protein type 2 subunit alpha (Homo sapiens) (UniProt Q99250); experiment: Inhibition of human voltage-gated sodium channel 1.2 expressed in HEK293 cells at 100 nM by […]; assay type: cell-based
In short: (§1)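 HEK293 cells stably expressing hNav1.2, grown in DMEM/F12 with 10% FBS and G418 at 37 °C. Whole-cell patch clamp at 20–22 °C with ≥75% series resistance compensation. Currents evoked by a 25 ms step from –60 to +10 mV every 15 s. Compound was diluted from DMSO stock into perfusion, ≤0.1% DMSO final, applied after a 3 min control until steady state. Reported as percent block, mean ± SEM.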

[2] = species on record: Rattus norvegicus; experiment: Displacement of [3H]batrachotoxin from neurotoxin site 2 of voltage-gated sodium channel in rat forebrain tissue at 10 uM after 60 mins
In short: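 Rat forebrain membranes (10 mg tissue/well) incubated with [3H]-BTX (30–60 Ci/mmol) in 50 mM HEPES pH 7.4 with 130 mM choline chloride, 37 °C, 60 min; test at 10 μM. Stopped by rapid vacuum filtration onto glass fiber filters; bound radioactivity counted against control and expressed as percent displacement. Aconitine (1 μM) positive control.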

[3] = target: Sodium channel protein type 2 subunit alpha (Homo sapiens) (UniProt Q99250); experiment: Inhibition of human voltage-gated sodium channel 1.2 expressed in HEK293 cells at 1 uM by […]; assay type: cell-based; in short: as §1
[4] = target: Sodium channel protein type 2 subunit alpha (Homo sapiens) (UniProt Q99250); experiment: Inhibition of human voltage-gated sodium channel 1.2 expressed in human HEK293 cells at 10 uM by […]; assay type: cell-based; in short: as §1

Sequence of Sodium channel protein type 2 subunit alpha (Homo sapiens) (Q99250 whole entry, looked up, the tested form may be a part): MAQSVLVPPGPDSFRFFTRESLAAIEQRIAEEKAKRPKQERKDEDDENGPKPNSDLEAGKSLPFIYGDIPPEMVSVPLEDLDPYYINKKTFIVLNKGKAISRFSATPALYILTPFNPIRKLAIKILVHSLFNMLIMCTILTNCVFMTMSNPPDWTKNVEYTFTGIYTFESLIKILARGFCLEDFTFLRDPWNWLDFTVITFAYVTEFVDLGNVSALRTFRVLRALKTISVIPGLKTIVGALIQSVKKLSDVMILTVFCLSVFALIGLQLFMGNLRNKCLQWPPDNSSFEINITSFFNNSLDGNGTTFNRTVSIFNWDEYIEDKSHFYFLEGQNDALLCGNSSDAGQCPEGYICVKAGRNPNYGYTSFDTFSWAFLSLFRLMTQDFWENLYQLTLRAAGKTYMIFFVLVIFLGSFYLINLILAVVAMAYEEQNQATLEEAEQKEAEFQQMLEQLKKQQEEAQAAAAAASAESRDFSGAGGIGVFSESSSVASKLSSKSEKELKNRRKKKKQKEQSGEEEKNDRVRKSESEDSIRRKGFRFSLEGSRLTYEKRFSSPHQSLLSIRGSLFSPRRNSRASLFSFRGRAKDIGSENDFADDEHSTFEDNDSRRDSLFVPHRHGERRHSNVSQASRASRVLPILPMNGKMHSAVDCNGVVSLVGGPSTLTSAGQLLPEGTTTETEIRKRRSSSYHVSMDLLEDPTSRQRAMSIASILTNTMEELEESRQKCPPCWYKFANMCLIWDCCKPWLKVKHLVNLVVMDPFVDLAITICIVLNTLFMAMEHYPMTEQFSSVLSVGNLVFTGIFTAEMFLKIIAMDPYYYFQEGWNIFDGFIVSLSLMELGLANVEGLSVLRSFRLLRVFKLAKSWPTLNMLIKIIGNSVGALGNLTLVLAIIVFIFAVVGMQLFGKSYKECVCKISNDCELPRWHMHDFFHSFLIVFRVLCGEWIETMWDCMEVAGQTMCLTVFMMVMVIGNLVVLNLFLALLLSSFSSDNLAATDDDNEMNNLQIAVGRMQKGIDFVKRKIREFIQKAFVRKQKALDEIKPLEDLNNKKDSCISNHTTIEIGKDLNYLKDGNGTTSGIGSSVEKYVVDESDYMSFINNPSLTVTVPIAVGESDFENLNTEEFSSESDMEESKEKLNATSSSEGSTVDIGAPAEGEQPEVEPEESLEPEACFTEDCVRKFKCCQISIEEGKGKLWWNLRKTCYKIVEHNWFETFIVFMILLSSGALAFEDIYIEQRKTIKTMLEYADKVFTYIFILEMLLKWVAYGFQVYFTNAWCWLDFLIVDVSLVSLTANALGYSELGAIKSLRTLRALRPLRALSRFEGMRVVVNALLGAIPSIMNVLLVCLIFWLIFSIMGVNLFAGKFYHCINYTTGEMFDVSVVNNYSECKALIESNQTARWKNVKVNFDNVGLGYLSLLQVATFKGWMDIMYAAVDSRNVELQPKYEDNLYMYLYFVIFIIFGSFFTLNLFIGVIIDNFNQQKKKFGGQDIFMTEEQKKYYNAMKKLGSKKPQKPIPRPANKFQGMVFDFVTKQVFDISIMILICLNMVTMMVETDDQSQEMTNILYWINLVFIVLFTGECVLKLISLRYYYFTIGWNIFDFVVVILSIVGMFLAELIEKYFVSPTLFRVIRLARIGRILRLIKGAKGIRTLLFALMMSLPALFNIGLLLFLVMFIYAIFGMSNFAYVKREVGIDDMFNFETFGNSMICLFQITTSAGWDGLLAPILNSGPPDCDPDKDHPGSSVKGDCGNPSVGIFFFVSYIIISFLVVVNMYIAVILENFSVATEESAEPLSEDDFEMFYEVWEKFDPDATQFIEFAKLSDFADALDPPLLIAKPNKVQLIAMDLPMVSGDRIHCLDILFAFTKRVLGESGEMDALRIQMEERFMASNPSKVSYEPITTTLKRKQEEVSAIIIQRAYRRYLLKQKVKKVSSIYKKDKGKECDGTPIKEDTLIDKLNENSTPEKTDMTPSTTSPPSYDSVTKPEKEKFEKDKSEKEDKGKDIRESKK

## CCCCCCCC(C/C=C/CCC(=O)NCCc1c[nH]c2ccccc12)OC (racemic)
[1]
  inhibition: 24.3%
[2]
  Activity: 36%
[3]
  inhibition: 88.4%
[4]
  inhibition: 100%

## CCCCCCC[C@H](C/C=C/CCC(=O)NCCc1c[nH]c2ccccc12)OC
[1]
  inhibition: 28.8%
[2]
  Activity: 20.3%
[3]
  inhibition: 80.7%

## CCCCCCC[C@H](C/C=C/CCC(=O)O)OC
[2]
  Activity: 11.9%

## CCCCCCCC(C/C=C/CCC(=O)O)OC (racemic)
[2]
  Activity: 7.35%

## CCCCCCCC(C/C=C/CCC(=O)NCCc1ccccc1)OC (racemic)
[1]
  inhibition: < 10%
[2]
  Activity: 15.7%
[3]
  inhibition: 49.7%
[4]
  inhibition: 90.2%

## CCCCCCC[C@@H](C/C=C/CCC(=O)O)OC
[2]
  Activity: 7.77%

## O=C1NC(=O)C(c2ccccc2)(c2ccccc2)N1
[2]
  Activity: 19.8%
[3]
  inhibition: < 10%
[4]
  inhibition: 10%

## CCCCCCC[C@@H](C/C=C/CCC(=O)NCCc1c[nH]c2ccccc12)OC
[1]
  inhibition: 17.2%
[2]
  Activity: 29%
[3]
  inhibition: 87.8%
[4]
  inhibition: 100%

## CCCCCCC[C@@H](C/C=C/CCC(=O)NCCc1ccccc1)OC
[1]
  inhibition: 15.5%
[2]
  Activity: 15.9%
[3]
  inhibition: 74.4%
[4]
  inhibition: 94.4%

## CCCCCCC[C@H](C/C=C/CCC(=O)NCCc1ccccc1)OC
[1]
  inhibition: < 10%
[2]
  Activity: 13.8%
[3]
  inhibition: 58.7%
